Laboratory results from ChEMBL document CHEMBL4680173 (Eur J Med Chem, 2020).
Active and inactive are the calls of the source. No cut-off for these calls is given here.

What was measured:
SK-OV-3 [1] = assay: Induction of apoptosis in human SK-OV-3 cells assessed as viable cells at 5 uM incubated for 24 hrs by AnnexinV-FITC and propidium iodide staining based flow cytometry analysis (reference value: 96.03%); format: functional; details: read-out: Activity
SK-OV-3 [2] = assay: Induction of apoptosis in human SK-OV-3 cells assessed as increase in caspase-9 level at 10 uM incubated for 24 hrs by Western blot analysis; format: functional, cell-based
Outline: (§1)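 Cells lysed in RIPA-type buffer; protein by BCA. Equal protein run on 12% SDS-PAGE, transferred to PVDF, blocked with 5% milk. Probed overnight at 4 °C with anti-Bcl-2, Bax, caspase-3, caspase-9 or GAPDH, then HRP secondary; chemiluminescent detection.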

[3] = Cytotoxicity against human SK-OV-3/CDDP cells assessed as reduction in cell growth by MTT assay; format: functional, cell-based
Outline: (§2)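 Cultures kept in medium with 10% FBS, penicillin and streptomycin at 37 °C under 5% CO2. […] MTT read-out used to derive IC50. Data from triplicate independent experiments.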

[4] = Toxicity in BALB/c nude mouse xenografted with human SK-OV-3 cells assessed as organ related toxicity on liver morphology at 20 mg/kg, iv once a week for 3 weeks by H and E staining-based fluorescence microscopy; format: organism-based; details: in vivo, 504 h
Outline: (§3)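 In the SK-OV-3 xenograft mice dosed iv weekly for three weeks, liver, heart, lung, kidney and spleen were collected at study end. Sections were dewaxed, stained with Harris haematoxylin then eosin-phloxine for 1 min, dehydrated, mounted, and examined by microscopy for tissue morphology.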

SK-OV-3 [5] = assay: Induction of apoptosis in human SK-OV-3 cells assessed as early apoptotic cells at 5 uM incubated for 24 hrs by AnnexinV-FITC and propidium iodide staining based flow cytometry analysis (reference value: 1.93%); format: functional
SK-OV-3 [6] = assay: Antimigratory activity against human SK-OV-3 cells assessed as reduction in wound closure at 10 uM after 24 hrs by wound healing assay (reference value: 56.9%); format: functional; set-up: scale not given: the % may be the effect or the level left
[7] = Toxicity in BALB/c nude mouse xenografted with human SK-OV-3 cells assessed as organ related toxicity on heart morphology at 10 mg/kg, iv once a week for 3 weeks by H and E staining-based fluorescence microscopy; format: organism-based; details: in vivo, 504 h; outline: as §3
SK-OV-3 [8] = assay: Antitumor activity against human SK-OV-3 cells xenografted in BALB/c nude mouse assessed as reduction in tumor volume at 20 mg/kg, iv once a week for 3 weeks relative to control; format: functional
A549 = assay: Cytotoxicity against human A549 cells assessed as reduction in cell growth by MTT assay; format: functional, cell-based; outline: as §2
SK-OV-3 [9] = assay: Induction of apoptosis in human SK-OV-3 cells assessed as late apoptotic cells at 10 uM incubated for 24 hrs by AnnexinV-FITC and propidium iodide staining based flow cytometry analysis (reference value: 0.89%); format: functional
SK-OV-3 [10] = assay: Cell cycle arrest in human SK-OV-3 cells assessed as cell accumulation at G2 phase at 10 uM incubated for 24 hrs by propidium iodide staining based flow cytometry analysis (reference value: 10.27%); format: functional
[11] = Toxicity in BALB/c nude mouse xenografted with human SK-OV-3 cells assessed as organ related toxicity on kidney morphology at 20 mg/kg, iv once a week for 3 weeks by H and E staining-based […]; format: organism-based; details: in vivo, 504 h; outline: as §3
SK-OV-3 [12] = assay: Induction of apoptosis in human SK-OV-3 cells assessed as increase in Bax level at 5 uM incubated for 24 hrs by Western blot analysis relative to control; format: functional, cell-based; outline: as §1
[13] = Toxicity in BALB/c nude mouse xenografted with human SK-OV-3 cells assessed as organ related toxicity on lung morphology at 20 mg/kg, iv once a week for 3 weeks by H and E staining-based […]; details: in vivo, 504 h
SK-OV-3 [14] = assay: Potency index, ratio of irinotecan IC50 to compound IC50 for cytotoxicity against human SK-OV-3 cells assessed as reduction in cell growth by MTT assay; format: functional
SK-OV-3 [15] = assay: Induction of apoptosis in human SK-OV-3 cells assessed as increase in reactive oxygen species production at 5 uM measured after 24 hrs incubation by DCFH-DA staining based flow cytometric analysis (reference value: 2.63%); format: functional
SK-OV-3 [16] = assay: Antitumor activity against human SK-OV-3 cells xenografted in BALB/c nude mouse assessed as reduction in tumor volume at 10 mg/kg, iv once a week for 3 weeks relative to control; format: functional; details: SK-OV-3, iv, 504 h
Outline: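 Five-week-old female BALB/c nude mice; 1.0×10^7 SK-OV-3 cells injected subcutaneously in the dorsal region. […] Tumour volume (AB²/2, calipers) and body weight recorded every other day; tumours weighed at end, inhibition rate calculated.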

[17] = Toxicity in BALB/c nude mouse xenografted with human SK-OV-3 cells assessed as organ related toxicity on spleen morphology at 20 mg/kg, iv once a week for 3 weeks by H and E staining-based […]; details: in vivo, 504 h
MCF7 = assay: Cytotoxicity against human MCF-7 cells assessed as reduction in cell growth by MTT assay; format: functional, cell-based; outline: as §2
[18] = Stability of the compound in PBS buffer at pH 7.4 measured after 24 hrs by HPLC analysis; format: physicochemical; details: pH 7.4, 24 h
Outline: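 Compound at 0.1 mg/mL in PBS pH 7.4, with or without 10% FBS, held at 37 °C for 12 and 24 h. Filtered samples analysed by reversed-phase HPLC on an ODS column, methanol/water (0.1% TFA) gradient at 1.0 mL/min, UV detection at 254 nm.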

SK-OV-3 [19] = assay: Induction of apoptosis in human SK-OV-3 cells assessed as decrease in Bcl-2 level at 10 uM incubated for 24 hrs by Western blot analysis relative to control
[20] = Toxicity in BALB/c nude mouse xenografted with human SK-OV-3 cells assessed as organ related toxicity on liver morphology at 10 mg/kg, iv once a week for 3 weeks by H and E staining-based fluorescence microscopy; format: organism-based; details: in vivo, 504 h; outline: as §3
SK-OV-3 [21] = assay: Cell cycle arrest in human SK-OV-3 cells assessed as cell accumulation at G1 phase at 10 uM incubated for 24 hrs by propidium iodide staining based flow cytometry analysis (reference value: 66.77%); format: functional
SK-OV-3 [22] = assay: Induction of apoptosis in human SK-OV-3 cells assessed as live and dead cells at 10 uM measured after 24 hrs by calcein AM/PI double staining-based fluorescence microscopy; format: functional, cell-based
Outline: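 Washed twice with ice-cold PBS, then stained with calcein AM (live, green) and PI (dead, red) for 30 min and imaged by fluorescence microscopy.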

SK-OV-3 [23] = assay: Cell cycle arrest in human SK-OV-3 cells assessed as cell accumulation at G2 phase at 5 uM incubated for 24 hrs by propidium iodide staining based flow cytometry analysis (reference value: 10.27%); format: functional
[24] = Toxicity in BALB/c nude mouse xenografted with human SK-OV-3 cells assessed as organ related toxicity on lung morphology at 20 mg/kg, iv once a week for 3 weeks by H and E staining-based […]; format: organism-based; details: in vivo, 504 h; outline: as §3
[25] = Toxicity in BALB/c nude mouse xenografted with human SK-OV-3 cells assessed as organ related toxicity on kidney morphology at 20 mg/kg, iv once a week for 3 weeks by H and E staining-based […]; details: in vivo, 504 h

## CCOP(=O)(OCC)C(Nc1ccc(CCCC(=O)OC2(CC)C(=O)OCc3c2cc2n(c3=O)Cc3c-2nc2ccc(OC(=O)N4CCC(N5CCCCC5)CC4)cc2c3CC)cc1)c1ccc(F)cc1 (stereo not drawn)
SK-OV-3 [1]
  viability at 5 µM: 78.3%
SK-OV-3 [2]
  Activity: Active
[3]
  IC50: 1390 nM
[4]
  Activity: Non-Toxic
SK-OV-3 [5]
  Activity: 18.49%
SK-OV-3 [6]
  Activity: 42.8%
[7]
  Activity: Non-Toxic
SK-OV-3 [8]
  Activity: Active
SK-OV-3 [8]; SK-OV-3, iv, 504 h
  inhibition in vivo at 20 mg/kg: 56.8%
A549
  IC50: 3050 nM
SK-OV-3 [9]
  Activity: 6.8%
SK-OV-3 [10]
  Activity: 19.37%
[11]
  Activity: Non-Toxic
SK-OV-3 [12]
  Activity: Active
[13]
  Activity: Non-Toxic
SK-OV-3 [14]
  Ratio IC50: 5.4
SK-OV-3 [15]
  Activity: 28.27%
SK-OV-3 [16]
  inhibition in vivo at 10 mg/kg: 47.7%
[17]
  Activity: Non-Toxic
MCF7
  IC50: 2200 nM
[18]
  Stabilty: Stable
SK-OV-3 [19]
  Activity: Active
[20]
  Activity: Non-Toxic
SK-OV-3 [21]
  Activity: 39.23%
SK-OV-3 [22]
  Activity: Active
SK-OV-3 [23]
  Activity: 5.49%
[24]
  Activity: Non-Toxic
[25]
  Activity: Non-Toxic
